# Assay outcomes: PubChem BioAssay, several laboratories
# A selection: hits, their analogues and other compounds. The true share with any hit is near 1.9%.
# b-catenin transl – modulators of beta-catenin nuclear translocation | hit rate 0.3% among 190,000 | HeLa beta-catenin nuclear translocation, immunofluorescence imaging | nuclear translocation activity, % at 5 µM | AID 1665;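 active = nuclear translocation activity above 50% at 5 µM, with a well cell count of 50 or more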;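 also: per-cell ratio of nuclear to cytoplasmic median beta-catenin stain intensity; plate controls were DMSO negative control for no effect and GSK-3 inhibitor IX positive control for full effect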
#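 Test system: human HeLa cell line; Doses: 5 µM primary, 0.02–20 µM confirmation; Incubation: 24 h compound exposure, 37°C; Detection: beta-catenin immunofluorescence imaging with DAPI; Read-out: beta-catenin nuclear/cytoplasmic ratio, % activation.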
# Ins promoter up – MIN6 insulin promoter up-regulation. hit rate 0.3% among 190,000. z-score at 5 µM. MIN6 insulin promoter-GFP reporter, high-content imaging; hits give high values;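 active = z-score above 3 at 5 µM with at least 500 cells counted in the well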
# Autophagy mod – autophagy modulation, high-content screen; MEF GFP-LC3 puncta imaging; test concentration mostly 10 µM; calls only at 10 µM (by protocol); hit rate 0.98% among 190,000; AID 463193;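 active = percentage of spot-positive cells more than 3 SD above its plate mean, without a fluorescence outlier flag or 80% toxicity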;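 also: spot-positive cell cutoff set from DMSO-treated cells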
# MT stabilize HCS – stabilizes microtubules in HeLa cells; HeLa tubulin immunostaining HCS, 24 h; share of cells brighter than vehicle mean+2SD; % tubulin-high responders, % at 10 µM; hit rate 0.83% among 200,000; AID 2205;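 active = plate Z-score above 3 for both tubulin-high and condensed-nucleus cell shares, with cell loss under 80%, at 10 µM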;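 also: anti alpha tubulin signal scored within the nucleus-defined area of each cell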
# Tb hexokinase – blocks Trypanosoma brucei hexokinase 1 activity | recombinant TbHK1, G6PDH-coupled NADH A340 | inhibition, % at 10 µM | hit rate 0.11% among 220,000 | AID 1430;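 active = inhibition of 50% or more in the single-dose primary screen; inactive = inhibition below 50%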
# The depositor's hits bear a star; i = inactive; u = inconclusive; x = no result shown; + = active, no number.
SMILES,b-catenin transl,Ins promoter up,Autophagy mod,MT stabilize HCS,Tb hexokinase
COC(=O)C1=C(C)N(C)C(=S)NC1c1c(OC)ccc2ccccc12 (configuration not stated),0,0.12,+,4,-10
O=C(CCSc1nc2ccccc2s1)N/N=C/c1c(O)ccc2ccccc12,2,0.02,i,21*,1
CCC(=O)NC(c1ccc(OC)cc1)c1c(O)ccc2ccccc12 (configuration not stated),0,0.14,i,18*,0
O=C(CNC(=S)N(Cc1ccccc1)Cc1cccnc1)NCc1ccccc1,-2,0.2,i,2,2
CCOC(=O)N1CCN(c2cccc(C)c2C)CC1,-3,-0.1,i,3,1
CCOc1ccc(NC(=NCc2ccc3c(c2)OCO3)SC2CC(=O)N(c3ccc(OCC)cc3)C2=O)cc1 (configuration not stated),0,-0.29,i,25*,11
O=C(COC(=O)c1ccccn1)Nc1nc(-c2cccc([N+](=O)[O-])c2)cs1,0,0.23,x,x,4
CC12CCC(C(=O)NNc3ccccc3)(OC1=O)C2(C)C (configuration not stated),0,-0.23,i,2,-1
CCOc1ncccc1C(=O)OCC(=O)Nc1c(C)cccc1C,0,-0.23,i,2,-5
COc1cc(SC#N)ccc1N=Cc1c(C)[nH]n(-c2ccc(Cl)cc2)c1=O,-4,-2.3,+,3,-38
O=C1NC(c2ccc3c(c2)OCO3)Nc2ccccc21 (configuration not stated),-1,0.05,i,22*,-6
CCCCn1c(SCC(=O)NCc2ccco2)nc2c(sc3ccccc32)c1=O,x,0.65,i,2,3
CCOc1ccc(CC(=O)NNC(=O)/C=C/C(=O)O)cc1,-2,x,x,x,-11
CCCCCNC1=CC(=O)CC(c2ccccc2)C1 (configuration not stated),x,x,i,47*,2
CCOc1cc(/C=N/NC(=O)CCn2nc(C)cc2C)ccc1O,0,0.06,x,x,-26
CCN(CCn1cccn1)Cc1c(C(=O)N2C[C@@H](C)O[C@@H](C)C2)nc2ccc(Cl)cn12,-1,x,i,2,4
O=C1/C(=C/C=C/c2ccco2)SC(=S)N1NS(=O)(=O)c1ccccc1,0,x,x,x,67*
Cc1onc(-c2c(F)cccc2Cl)c1C(=O)Nc1sc2c(c1C(N)=O)CCC2,x,0.79,i,31*,7
Cc1sc(/N=C/c2c(O)ccc3ccccc23)c(C#N)c1C,-16,x,+,2,-3
Cc1[nH]c2ccccc2c1/C=N/Nc1cccc(C(=O)O)c1,2,1.2,x,x,-8
O=C(NCCCN1CCN(c2ccccc2F)CC1)C1CCCN(S(=O)(=O)c2cnc[nH]2)C1 (configuration not stated),x,1,+,3,6
Cc1ccc(C)c2nc3sc(C(=O)N4CCOCC4)c(N)c3cc12,43,1.4,i,28*,-6
S=C(NC1CCCCCC1)NC1CCCC1,-6,0.16,+,3,-3
O=C(CSc1nnc(COc2ccccc2)o1)N1CCOCC1,1,0.18,i,1,4
COc1ccc(CCC(=O)Nc2ccc(-c3noc(-c4ccc(OC)c(OC)c4)n3)cc2)cc1,x,-0.46,+,3,0
SMILES,b-catenin transl,Ins promoter up,Autophagy mod,MT stabilize HCS,Tb hexokinase
Cc1c(Cl)cccc1NS(=O)(=O)c1ccc2c(c1)C1C=CCC1C(c1ccc(C(=O)O)cc1)N2 (configuration not stated),-1,0.62,i,1,52*
Cc1ccc(NC(=O)Nc2nc(-c3ccc(C)s3)cs2)cc1,0,0.05,i,1,-10
Cc1cc(C[n+]2ncsc2N)c2ncccc2c1,0,-0.14,x,x,-8
NC(=O)c1ccc(NC(=O)COC(=O)c2cccc(Oc3ccccc3)c2)cc1,-1,0.43,i,7,-1
CCCC(=Nc1ccccc1OC)C1=C(O)CC(c2ccccc2)CC1=O (configuration not stated),x,0.42,i,4,-10
Cc1nc(NC(=O)/C=C/c2ccco2)sc1C,-3,0.92,i,16*,-10
C(=N\Nc1nc2ccccc2[nH]1)/c1ccccc1,0,x,i,x,-40
CN1CCN(CC(O)COc2ccc(Cl)cc2)CC1 (configuration not stated),x,x,i,2,-5
CCOC(=O)c1ccc(NC(=O)c2ccc(CO)c(C(=O)NC3CCN(C(=O)OCC)CC3)c2)cc1,x,-0.96,i,2,-8
CC1(C)CC(N=c2cc(-c3ccccc3)oc3ccc(Cl)cc23)CC(C)(C)N1,7,u,+,71,-40
CCn1c(COc2ccc(C)cc2)nnc1SCC(=O)NCc1ccco1,1,-0.02,i,4,-3
COc1ccc(-c2c[n+]3c4n2CCCCC4=C(c2ccc(Br)cc2)C3)cc1,-3,-2.2,i,7,-14
Cc1[nH]c2ccccc2c1/C=N/Nc1ccc([N+](=O)[O-])cc1S(=O)(=O)Nc1ccc(Cl)cc1,8,x,+,3,-14
O=C(Nc1ncn[nH]1)c1ccc(S(=O)(=O)N2CCOCC2)cc1,-4,0.24,i,4,-3
COc1nc(OC)nc(N2CCC(C(=O)NCc3cccs3)CC2)n1,x,3.5*,i,3,-6
COc1ccccc1-c1cc(C(=O)Nc2cccnc2)no1,70*,0.53,i,24*,2
Cc1ccccc1NS(=O)(=O)c1ccc(N2CCCC2=O)cc1,100*,0.2,i,37*,-2
CC(=O)NC1CCN(C(=O)N2CCCC2)CC1,1,0.02,+,5,5
Cc1c(C(=O)Nc2cccc(Cl)c2)c2ccccn2c1CCc1ccncc1,-1,0.12,+,4,-10
c1ccc2c(c1)ncn2-c1ccc(-c2ccnc3ncnn23)cc1,-3,-0.39,+,3,-15
CCn1c2ccccc2c2cc(NC(=O)COc3ccc(OC)cc3)ccc21,x,x,i,2,-3
CCC(C)NC(=O)NC1C(NC(=O)NC(C)CC)N(C)C(=O)N1C (configuration not stated),-1,-0.08,i,3,3
Cc1ccc(C(=O)CSc2nnc(-c3cccnc3)n2N)cc1,9,x,i,30*,-3
